# Results as given in ChEMBL document CHEMBL1687712, “Antiviral effects of lamivudine, emtricitabine, adefovir dipivoxil, and tenofovir disoproxil fumarate administered orally alone and in combination to woodchucks with chronic woodchuck hepatitis virus infection” (Antimicrob Agents Chemother, 2008).
# Calls of active or inactive are those of the source. No cut-off for these calls is given here.
# Tests used:
# [1] = test system: Marmota monax; assay: Toxicity in Woodchuck hepatitis virus infected woodchuck assessed as increase of liver alanine aminotransferase activity at 15 mg/kg, po qd for 48 weeks; format: organism-based; set-up: dose 15 mg/kg, route oral; details: in vivo, 8064 h
# How it was run: (§1)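 Woodchucks chronically infected with WHV, 5 per group, received oral drug once daily in liquid diet for 48 weeks; placebo got diet only. Serum chemistry (GGT, ALP, ALT, AST, SDH, among others) was run 2 weeks pretreatment, at week 0, every other week to week 12, then monthly to week 48. Sampling continued at 2, 4, 6, 8 and 12 weeks post-treatment.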
# [2] = test system: Woodchuck hepatitis virus; assay: Antiviral activity against Woodchuck hepatitis virus infected in woodchuck assessed as reduction of viral antigen positive hepatocytes at 15 mg/kg, po qd for 48 weeks study (reference value: 35 +/- 27 %); format: functional, Hepatocyte; set-up: scale not given: the % may be the effect or the level left
# How it was run: (§2)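 Chronic WHV-carrier woodchucks, 5 per group, 15 mg/kg/day oral once daily for 48 weeks in liquid diet. Liver biopsies were taken at pretreatment, weeks 12, 36, 48 and week 60. Percentage of hepatocytes positive for WHcAg was given as group mean ± SD and compared with pretreatment and placebo.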
# [3] = test system: Woodchuck hepatitis virus; assay: Antiviral activity against Woodchuck hepatitis virus infected in woodchuck assessed as reduction of viral antigen level in serum at 15 mg/kg, po qd measured on 12th week on 48 weeks study (reference value: 4.3 +/- 1.5 log10 ng/ml); format: functional
# [4] = test system: Woodchuck hepatitis virus; assay: Antiviral activity against Woodchuck hepatitis virus infected in woodchuck assessed as reduction of viral DNA replicative intermediate level per ug of total cell DNA at 15 mg/kg, po qd for 48 weeks (reference value: 995 +/- 736 pg); format: functional
# How it was run: (§3)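 Chronic WHV-carrier woodchucks, 5 per group, 15 mg/kg/day oral once daily for 48 weeks in liquid diet. Needle liver biopsies were snap-frozen in liquid nitrogen and stored at −70°C. Hepatic WHV DNA replicative intermediates were quantified by Southern blot (pg/μg total cell DNA) and WHV RNA by Northern blot; group means ± SD were compared with pretreatment and placebo.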
# [5] = test system: Woodchuck hepatitis virus; assay: Antiviral activity against Woodchuck hepatitis virus infected in woodchuck assessed as reduction of viral DNA replicative intermediate level per ug of total cell DNA at 15 mg/kg, po qd measured on 12th week on 48 weeks study (reference value: 1495 +/- 890 pg); format: functional; how it was run: as §3
# [6] = test system: Woodchuck hepatitis virus; assay: Antiviral activity against Woodchuck hepatitis virus infected in woodchuck assessed as reduction of viral antigen positive hepatocytes at 15 mg/kg, po qd measured on 12th week on 48 weeks study (reference value: 55 +/- 32 %); format: functional, Hepatocyte; set-up: scale not given: the % may be the effect or the level left; how it was run: as §2
# [7] = test system: Marmota monax; assay: Toxicity in Woodchuck hepatitis virus infected woodchuck assessed as increase of liver alkaline phosphatase activity at 15 mg/kg, po qd for 48 weeks; format: organism-based; set-up: dose 15 mg/kg, route oral; details: in vivo, 8064 h; how it was run: as §1
# [8] = test system: Marmota monax; assay: Toxicity in Woodchuck hepatitis virus infected woodchuck assessed as increase of liver sorbitol dehydrogenase activity at 15 mg/kg, po qd measured on 28 to 48 weeks on 48 week study; format: organism-based; set-up: dose 15 mg/kg, route oral; details: in vivo; how it was run: as §1
# [9] = test system: Woodchuck hepatitis virus; assay: Antiviral activity against Woodchuck hepatitis virus infected in woodchuck assessed as frequency of hepatocytes expressing viral antigen at 15 mg/kg, po qd measured on 12th week on 48 weeks study; format: functional, Hepatocyte
# How it was run: (§4)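 Chronic WHV-carrier woodchucks, 5 per group, given 15 mg/kg/day orally once daily for 48 weeks in liquid diet; placebo is diet alone. Liver biopsies at pretreatment, weeks 12, 36, 48 and 12 weeks after withdrawal. Cytoplasmic WHsAg staining scored 0–4: 1 ≤1%, 2 ≤2%, 3 ≤5%, 4 ≥10% of hepatocytes.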
# [10] = test system: Marmota monax; assay: Toxicity in Woodchuck hepatitis virus infected woodchuck assessed as increase of liver aspartate aminotransferase activity at 15 mg/kg, po qd for 48 weeks; format: organism-based; set-up: dose 15 mg/kg, route oral; details: in vivo, 8064 h; how it was run: as §1
# [11] = test system: Woodchuck hepatitis virus; assay: Antiviral activity against Woodchuck hepatitis virus infected in woodchuck assessed as reduction of viral antigen positive hepatocytes at 15 mg/kg, po qd for 48 weeks measured on 60th week (reference value: 26 %); format: functional, Hepatocyte; set-up: scale not given: the % may be the effect or the level left; how it was run: as §2
# [12] = test system: Marmota monax; assay: Toxicity in Woodchuck hepatitis virus infected woodchuck assessed as increase of liver alanine aminotransferase activity at 15 mg/kg, po qd measured on 4 to 24 weeks on 48 week study; format: organism-based; set-up: dose 15 mg/kg, route oral; details: in vivo; how it was run: as §1
# [13] = test system: Woodchuck hepatitis virus; assay: Antiviral activity against Woodchuck hepatitis virus infected in woodchuck assessed as reduction of viral antigen positive hepatocytes at 15 mg/kg, po qd measured on 36th week on 48 weeks study (reference value: 41 +/- 25 %); format: functional, Hepatocyte; set-up: scale not given: the % may be the effect or the level left; how it was run: as §2
# [14] = test system: Woodchuck hepatitis virus; assay: Antiviral activity against Woodchuck hepatitis virus infected in woodchuck assessed as reduction of viral DNA replicative intermediate level per ug of total cell DNA at 15 mg/kg, po qd for 48 weeks measured on 60th week (reference value: 979 pg); format: functional; how it was run: as §3
# [15] = test system: Woodchuck hepatitis virus; assay: Antiviral activity against Woodchuck hepatitis virus infected in woodchuck assessed as reduction of viral RNA level per ug of total cell DNA at 15 mg/kg, po qd measured on 36th week on 48 weeks study (reference value: 33 +/- 21 pg); format: functional; how it was run: as §3
# [16] = test system: Marmota monax; assay: Toxicity in Woodchuck hepatitis virus infected woodchuck assessed as change in body weight at 15 mg/kg, po qd for 48 weeks measured up to 60 weeks; format: organism-based; set-up: dose 15 mg/kg, route oral; details: in vivo
# How it was run: (§5)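 Chronic WHV-carrier woodchucks, 5 per group, were dosed orally once daily in liquid diet for 48 weeks, with a placebo diet-only group. Body weights were monitored. Complete blood counts were taken 2 weeks pretreatment, at weeks 12, 36 and 48 of treatment, and 12 weeks after withdrawal. Values were compared with placebo controls.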
# [17] = test system: Woodchuck hepatitis virus; assay: Antiviral activity against Woodchuck hepatitis virus infected in woodchuck assessed as frequency of hepatocytes expressing viral antigen at 15 mg/kg, po qd measured on 36th week on 48 weeks study; format: functional, Hepatocyte; how it was run: as §4
# [18] = test system: Woodchuck hepatitis virus; assay: Antiviral activity against Woodchuck hepatitis virus infected in woodchuck assessed as frequency of hepatocytes expressing viral antigen at 15 mg/kg, po qd for 48 weeks; format: functional, Hepatocyte; how it was run: as §4
# [19] = test system: Woodchuck hepatitis virus; assay: Antiviral activity against Woodchuck hepatitis virus infected in woodchuck assessed as absent of lesion in portal hepatitis at 15 mg/kg, po qd measured on 12th week on 48 weeks study; format: functional, organism-based; set-up: dose 15 mg/kg
# How it was run: (§6)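 Adult chronic WHV-carrier woodchucks (neonatally inoculated), 5 per group, given drug once daily by dose syringe in semisynthetic liquid diet, for 48 weeks; placebo got diet alone. Ultrasound-guided needle liver biopsies under ketamine/xylazine anesthesia at pretreatment, weeks 12, 36, 48 and 12 weeks post-withdrawal. Biopsies were formalin-fixed, paraffin-embedded and H&E stained. Portal and lobular hepatitis were graded 0 (absent) to 4 (most severe).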
# [20] = test system: Woodchuck hepatitis virus; assay: Antiviral activity against Woodchuck hepatitis virus infected in woodchuck assessed as frequency of hepatocytes expressing viral antigen at 15 mg/kg, po qd for 48 weeks measured on 60th week; format: functional, Hepatocyte; how it was run: as §4
# [21] = test system: Woodchuck hepatitis virus; assay: Antiviral activity against Woodchuck hepatitis virus infected in woodchuck assessed as reduction of viral antigen level in serum at 15 mg/kg, po qd measured on 36th week on 48 weeks study (reference value: 3.8 +/- 1.3 log10 ng/ml); format: functional
# [22] = test system: Woodchuck hepatitis virus; assay: Antiviral activity against Woodchuck hepatitis virus infected in woodchuck assessed as reduction of viral RNA level per ug of total cell DNA at 15 mg/kg, po qd for 48 weeks (reference value: 34 +/- 20 pg); format: functional; how it was run: as §3
# [23] = test system: Marmota monax; assay: Toxicity in Woodchuck hepatitis virus infected woodchuck assessed as increase of liver sorbitol dehydrogenase activity at 15 mg/kg, po qd measured on 4 to 24 weeks on 48 week study; format: organism-based; set-up: dose 15 mg/kg, route oral; details: in vivo; how it was run: as §1
# [24] = test system: Woodchuck hepatitis virus; assay: Antiviral activity against Woodchuck hepatitis virus infected in woodchuck assessed as absent of lesion in portal hepatitis at 15 mg/kg, po qd for 48 weeks; format: functional, organism-based; set-up: dose 15 mg/kg; how it was run: as §6
# [25] = test system: Woodchuck hepatitis virus; assay: Antiviral activity against Woodchuck hepatitis virus infected in woodchuck assessed as reduction of viral RNA level per ug of total cell DNA at 15 mg/kg, po qd measured on 12th week on 48 weeks study (reference value: 46 +/- 25 pg); format: functional; how it was run: as §3
# [26] = test system: Marmota monax; assay: Toxicity in Woodchuck hepatitis virus infected woodchuck assessed as increase of serum gamma-glutamyltransferase activity at 15 mg/kg, po qd for 48 weeks; format: organism-based; set-up: dose 15 mg/kg, route oral; details: in vivo, 8064 h; how it was run: as §1
# [27] = test system: Woodchuck hepatitis virus; assay: Antiviral activity against Woodchuck hepatitis virus infected in woodchuck assessed as reduction of viral antigen level in serum at 15 mg/kg, po qd for 48 weeks measured on 60th week (reference value: 3.3 +/- 1.6 log10 ng/ml); format: functional
# [28] = test system: Woodchuck hepatitis virus; assay: Antiviral activity against Woodchuck hepatitis virus infected in woodchuck assessed as reduction of viral DNA replicative intermediate level per ug of total cell DNA at 15 mg/kg, po qd measured on 36th week on 48 weeks study (reference value: 1132 +/- 738 pg); format: functional; how it was run: as §3
# [29] = test system: Marmota monax; assay: Toxicity in Woodchuck hepatitis virus infected woodchuck assessed as effect on hematological parameters at 15 mg/kg, po qd for 48 weeks measured up to 60 weeks; format: organism-based; set-up: dose 15 mg/kg, route oral; details: in vivo; how it was run: as §5
# [30] = test system: Woodchuck hepatitis virus; assay: Antiviral activity against Woodchuck hepatitis virus infected in woodchuck assessed as reduction of viral antigen level in serum at 15 mg/kg, po qd for 48 weeks (reference value: 3.8 +/- 1.3 log10 ng/ml); format: functional
# [31] = test system: Woodchuck hepatitis virus; assay: Antiviral activity against Woodchuck hepatitis virus infected in woodchuck assessed as reduction of viral RNA level per ug of total cell DNA at 15 mg/kg, po qd for 48 weeks measured on 60th week (reference value: 27 pg); format: functional; how it was run: as §3
# [32] = test system: Woodchuck hepatitis virus; assay: Antiviral activity against Woodchuck hepatitis virus infected in woodchuck assessed as absent of lesion in lobular hepatitis at 15 mg/kg, po qd measured on 12th week on 48 weeks study; format: functional, organism-based; set-up: dose 15 mg/kg; how it was run: as §6
Structure (SMILES),Activity [1],Activity [2] [%],Activity [3] [log10ng/ml],Activity [4] [pg],Activity [5] [pg],Activity [6] [%],Activity [7],Activity [8],Activity [9] [%],Activity [10],Activity [11] [%],Activity [12],Activity [13] [%],Activity [14] [pg],Activity [15] [pg],Activity [16],Activity [17] [%],Activity [18] [%],Activity [19],Activity [20] [%],further results
Nc1nc(=O)n([C@@H]2CS[C@H](CO)O2)cc1F [EMTRICITABINE],Toxic,40,4.5,428,845,47,Toxic,Toxic,2,Toxic,64,Toxic,63,1239,43,Non-toxic,10,10,Active,10,Activity [21]: 4.5 log10ng/ml; Activity [22]: 35 pg; Activity [23]: Toxic; Activity [24]: Active; Activity [25]: 42 pg; Activity [26]: Toxic; Activity [27]: 4.7 log10ng/ml; Activity [28]: 644 pg; Activity [29]: Non-toxic; Activity [30]: 4.4 log10ng/ml; Activity [31]: 48 pg
Nc1ccn([C@@H]2CS[C@H](CO)O2)c(=O)n1 [LAMIVUDINE],Toxic,36,4.7,413,982,39,Toxic,Toxic,1,Toxic,48,Toxic,59,1063,47,Non-toxic,5,5,Active,5,Activity [32]: Active; Activity [21]: 5.2 log10ng/ml; Activity [22]: 33 pg; Activity [23]: Toxic; Activity [25]: 39 pg; Activity [26]: Toxic; Activity [27]: 4.6 log10ng/ml; Activity [28]: 1133 pg; Activity [29]: Non-toxic; Activity [30]: 4.4 log10ng/ml; Activity [31]: 46 pg
